# Measurements as given in ChEMBL document CHEMBL3734708, “Synthesis, cytotoxicity and antiviral evaluation of new series of imidazo[4,5-g]quinoline and pyrido[2,3-g]quinoxalinone derivatives” (Eur J Med Chem, 2015).
# Columns and labels:
# [1] = Cytotoxicity against MDBK cells assessed as reduction in cell viability after 72 hrs by MTT assay; assay type: cell-based, Bos taurus; conditions: cattle
# How it was run: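 MDBK cells seeded at 6 × 10^5 cells/mL in MEM-E with L-glutamine, 1 mM sodium pyruvate, kanamycin and 10% horse serum. Mock-infected cultures held with serial compound dilutions at 37 °C, 5% CO2. MTT viability read after 72 h. 50% cytotoxic concentration from linear regression as % of untreated controls. Three independent determinations.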
# [2] = system: Human poliovirus 1 strain Sabin; assay: Antiviral activity against Human poliovirus 1 strain Sabin 1 virus infected in african green monkey Vero-76 cells after 2 days by plaque reduction assay; assay type: functional, organism-based; conditions: Enterovirus C, 1, Vero 76, 48 h
# Vaccinia virus = assay: Antiviral activity against VV Elstree ATCC VR-1549 infected in african green monkey Vero-76 cells after 3 days by plaque reduction assay; assay type: functional, organism-based; conditions: Orthopoxvirus vaccinia, Elstree ATCC VR-1549, Vero 76, 72 h
# [3] = Cytotoxicity against african green monkey Vero 76 cells assessed as reduction in cell viability after 48 to 96 hrs by MTT assay; assay type: cell-based; conditions: chlorocebus sabaeus
# How it was run: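 Vero-76 cells plated at 4 × 10^5 cells/mL in D-MEM with L-glutamine, kanamycin and 10% FBS. Incubated with serial dilutions of test compounds at 37 °C, 5% CO2 for 48-96 h. Viability by MTT. CC50 by linear regression relative to untreated cells. Mean of three independent runs.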
# Yellow fever virus = assay: Antiviral activity against YFV 17-D vaccine (Stamaril Pasteur J07B01) infected in BHK21 cells assessed as protection against virus-induced cytopathic effect after 3 or 4 days by MTT assay; assay type: functional, organism-based; conditions: BHK-21
# How it was run: (§1)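 BHK-21 (YFV, Reo-1) or MDBK (BVDV) cells seeded at 5 × 10^4 or 3 × 10^4 cells/well and grown overnight to confluence. Monolayers infected at m.o.i. 0.01 in maintenance medium (MEM-Earle, 0.5% inactivated FBS). Serial compound dilutions added 2 h after infection; 37 °C for 3-4 days. Viability read by MTT. EC50 by linear regression versus untreated controls; mean of three determinations.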
# [4] = system: Human immunodeficiency virus 1; assay: Antiviral activity against HIV-1 3B infected in human MT4 cells assessed as protection against virus-induced cytopathic effect after 4 days by MTT assay; assay type: functional, organism-based; conditions: Human immunodeficiency virus 1, 3B, MT4, 96 h
# How it was run: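 MT-4 cells (1 × 10^4/well in RPMI) with or without serial compound dilutions, infected with HIV-1 at 100 CCID50 (m.o.i. 0.01). After 4 days at 37 °C, protection from cytopathogenicity read by MTT. EC50 by linear regression versus untreated controls; mean of three independent determinations.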
# Human alphaherpesvirus 1 = assay: Antiviral activity against HSV-1 KOS ATCC VR- 1493 infected in african green monkey Vero-76 cells after 3 days by plaque reduction assay; assay type: functional, organism-based; conditions: Human alphaherpesvirus 1, KOS ATCC VR1493, Vero 76, 72 h
# [5] = system: Bovine viral diarrhea virus 1; assay: Antiviral activity against BVDV NADL ATCC VR-534 infected in MDBK cells assessed as protection against virus-induced cytopathic effect after 3 or 4 days by MTT assay; assay type: functional, organism-based; conditions: Bovine viral diarrhea virus isolates and strains, NADL ATCC VR-534, MDBK; how it was run: as §1
# [6] = system: Mammalian orthoreovirus 1; assay: Antiviral activity against Reovirus 1 ATCC VR- 214 infected in BHK21 cells assessed as protection against virus-induced cytopathic effect after 3 or 4 days by MTT assay; assay type: functional, cell-based; conditions: Mammalian orthoreovirus 1, ATCC VR- 214, BHK-21; how it was run: as §1
# [7] = system: Vesicular stomatitis virus; assay: Antiviral activity against VSV Indiana ATCC VR-158 infected in african green monkey Vero-76 cells after 2 days by plaque reduction assay; assay type: functional, organism-based; conditions: Indiana ATCC VR-158, Vero 76, 48 h
# [8] = Cytotoxicity against BHK21 cells assessed as reduction in cell viability after 72 hrs by MTT assay; assay type: cell-based, Mesocricetus auratus, BHK-21; conditions: hamster
# How it was run: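 BHK cells seeded at 1 × 10^6 cells/mL in MEM-E with L-glutamine, 1 mM sodium pyruvate, kanamycin and 10% FBS. Mock-infected cells exposed to serial dilutions of compound at 37 °C, 5% CO2, run in parallel with the antiviral assays. Viability by MTT at 72 h. CC50 by linear regression vs untreated controls. Mean of three independent determinations.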
# [9] = Cytotoxicity against human MT4 cells assessed as reduction in cell proliferation after 96 hrs by MTT assay; assay type: cell-based
# How it was run: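 MT-4 cells in exponential growth seeded at 1 × 10^5 cells/mL in RPMI-1640 with 10% FBS and penicillin/streptomycin. Cultured with serial compound dilutions at 37 °C, 5% CO2. MTT viability after 96 h. CC50 by linear regression against untreated controls. Mean of three independent determinations.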
# Coxsackievirus B5 = assay: Antiviral activity against CVB-5 virus Faulkner ATCC VR-185 infected in african green monkey Vero-76 cells after 3 days by plaque reduction assay; assay type: functional, organism-based; conditions: Enterovirus B, Faulkner ATCC VR-185, Vero 76, 72 h
# [10] = system: Respiratory syncytial virus; assay: Antiviral activity against RSVA2 ATCC VR-1540 infected in african green monkey Vero-76 cells after 5 days by plaque reduction assay; assay type: functional, organism-based; conditions: human respiratory syncytial virus, A2 ATCC VR-1540, Vero 76, 120 h
# [11] = Selectivity index, ratio of CC50 for MDBK cells to EC50 for BVDV infected in MDBK cells
# [12] = Selectivity index, ratio of CC50 for human GS4.1 cells to EC50 for Hepatitis C virus genotype 1b replicon infected in human GS4.1 cells; assay type: toxicity, cell-based; conditions: read-out: Ratio CC50/EC50
# How it was run: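 Replicon GS4.1 cells 7.5 × 10^3/well with twofold dilutions (top 75 µM), 72 h at 37 °C. Replication measured by NS4A ELISA (anti-NS4A A-236, peroxidase conjugate, phenylenediamine, A492), with EC50 by four-parameter sigmoidal fit. CC50 from CellTiter 96 AQueous One in the same cells. Index taken as CC50/EC50.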
# [13] = Cytotoxicity against human GS4.1 cells assessed as reduction in cell viability after 72 hrs by Cell Titer 96 aqueous one solution cell proliferation assay; assay type: cell-based
# How it was run: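 GS4.1 cells (Huh-7 carrying an HCV genotype 1b replicon, grown with 0.5 mg/mL G418) seeded at 7.5 × 10^3 cells/well with twofold serial dilutions, top 75 µM. Incubated 72 h at 37 °C, 5% CO2. Viability by CellTiter 96 AQueous One. CC50 from % cytotoxicity vs concentration.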
# Hepatitis C virus = assay: Antiviral activity against Hepatitis C virus genotype 1b replicon infected in human GS4.1 cells assessed as protection against virus-induced cytopathic effect after […] by ELISA; assay type: functional, organism-based, Hepacivirus hominis
# How it was run: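 Huh-7 cells carrying the genotype 1b replicon (GS4.1) seeded at 7.5 × 10^3 cells/well in twofold serial compound dilutions (top 75 µM). Replicon-free Huh-7 served as negative control. 72 h at 37 °C. Fixed in acetone-methanol; NS4A ELISA with mouse monoclonal A-236, peroxidase anti-mouse IgG and phenylenediamine; absorbance at 492 nm. EC50 by four-parameter sigmoidal regression of % inhibition.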
Compound,CC50 at 72 h [1],EC50 [2],EC50 (Vaccinia virus),CC50 [3],EC50 (Yellow fever virus),EC50 [4],EC50 (Human alphaherpesvirus 1),EC50 [5],EC50 [6],EC50 [7],CC50 at 72 h [8],CC50 at 96 h [9],EC50 (Coxsackievirus B5),EC50 [10],Ratio CC50/EC50 [11],selectivity ratio [12],CC50 at 72 h [13],EC50 (Hepatitis C virus)
c1ccc(-c2nc3cc4cccnc4cc3n2C2CCCCC2)cc1,> 100 µM,> 35 µM,> 35 µM,35 µM,> 100 µM,> 50 µM,> 35 µM,29 µM,67 µM,> 35 µM,> 100 µM,50 µM,> 35 µM,> 35 µM,,,,
c1ccc(Cc2nc3cc4cccnc4cc3n2CC2CCCCC2)cc1,> 100 µM,> 25 µM,> 25 µM,25 µM,> 71 µM,> 10 µM,> 25 µM,10 µM,> 71 µM,> 25 µM,71 µM,10 µM,> 25 µM,> 25 µM,,,,
O=c1[nH]c2cc3cccnc3c(Cl)c2nc1-c1cccs1,> 100 µM,> 100 µM,> 100 µM,> 100 µM,> 100 µM,> 100 µM,> 100 µM,6 µM,> 100 µM,> 100 µM,> 100 µM,> 100 µM,> 100 µM,> 100 µM,>16,3,21 µM,7.5 µM
CCCn1c(-c2ccccc2)nc2cc3cccnc3cc21,> 100 µM,> 90 µM,> 90 µM,90 µM,> 100 µM,> 62 µM,> 90 µM,> 100 µM,> 100 µM,> 90 µM,> 100 µM,62 µM,13 µM,> 90 µM,,,,
CCCn1c(=O)c(-c2ccccc2)nc2cc3cccnc3c(Cl)c21,40 µM,> 50 µM,> 50 µM,50 µM,> 100 µM,> 40 µM,> 50 µM,33 µM,> 100 µM,> 50 µM,> 100 µM,40 µM,7 µM,> 50 µM,,,,
O=c1c(-c2ccccc2)nc2cc3cccnc3c(Cl)c2n1C1CCCCC1,> 100 µM,> 70 µM,> 70 µM,70 µM,> 100 µM,> 48 µM,> 70 µM,4 µM,> 100 µM,> 70 µM,> 100 µM,48 µM,> 70 µM,> 70 µM,,,,
